According to ChEMBL document CHEMBL1667809, “Synthesis and in vitro antibacterial activity of 7-(3-alkoxyimino-5-amino/methylaminopiperidin-1-yl)fluoroquinolone derivatives” (Bioorg Med Chem Lett, 2011):
Converted amounts (≈) assume the structure as drawn.

Key:
[1] = tested on: Klebsiella pneumoniae; test: Antibacterial activity against Klebsiella pneumoniae 10-1 after 18 to 24 hrs by agar dilution method; type: functional
Method in brief: (§1)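 Agar dilution on Petri dishes, each inoculated with 10⁴ cfu of the strain and incubated at 35 °C for 18–24 h. MIC read as the lowest compound concentration giving no visible growth on the plate.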

[2] = tested on: Streptococcus pneumoniae; test: Antibacterial activity against Streptococcus pneumoniae 1001 after 18 to 24 hrs by agar dilution method; type: functional; method in brief: as §1
[3] = Cytotoxicity against african green monkey Vero cells after 24 hrs; type: cell-based; settings: chlorocebus sabaeus
Method in brief: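 Vero cells exposed to graded compound concentrations for 24 h, then viability assessed; CC₅₀ derived from the viability data.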

[4] = tested on: Streptococcus pyogenes; test: Antibacterial activity against Streptococcus hemolyticus 1002 after 18 to 24 hrs by agar dilution method; type: functional; method in brief: as §1
[5] = tested on: Staphylococcus epidermidis; test: Antibacterial activity against methicillin-sensitive Staphylococcus epidermidis 10-4 after 18 to 24 hrs by agar dilution method; type: functional; method in brief: as §1
[6] = tested on: Escherichia coli; test: Antibacterial activity against Escherichia coli 10-02 after 18 to 24 hrs by agar dilution method; type: functional; method in brief: as §1
[7] = tested on: Staphylococcus aureus; test: Antibacterial activity against methicillin-resistant Staphylococcus aureus 10-05 after 18 to 24 hrs by agar dilution method; type: functional
Method in brief: (§2)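 Agar dilution on Petri dishes, each inoculated with 10⁴ cfu. Plates incubated at 35 °C for 18–24 h. MIC taken as the lowest test-compound concentration giving no visible growth on the plate. Reference drugs gemifloxacin, ciprofloxacin and levofloxacin run alongside for comparison.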

[8] = tested on: Escherichia coli; test: Antibacterial activity against Escherichia coli ATCC 25922 after 18 to 24 hrs by agar dilution method; type: functional; method in brief: as §1
[9] = tested on: Staphylococcus aureus; test: Antibacterial activity against methicillin-sensitive Staphylococcus aureus 10-04 after 18 to 24 hrs by agar dilution method; type: functional; method in brief: as §1
[10] = tested on: Pseudomonas aeruginosa; test: Antibacterial activity against Pseudomonas aeruginosa ATCC 27853 after 18 to 24 hrs by agar dilution method; type: functional; method in brief: as §1
[11] = tested on: Pseudomonas aeruginosa; test: Antibacterial activity against Pseudomonas aeruginosa 10-1 after 18 to 24 hrs by agar dilution method; type: functional; method in brief: as §1
[12] = tested on: Staphylococcus epidermidis; test: Antibacterial activity against methicillin-resistant Staphylococcus epidermidis 10-5 after 18 to 24 hrs by agar dilution method; type: functional; method in brief: as §2
[13] = tested on: Staphylococcus aureus; test: Antibacterial activity against Staphylococcus aureus ATCC 25923 after 18 to 24 hrs by agar dilution method; type: functional; method in brief: as §1
[14] = tested on: Staphylococcus aureus; test: Ratio of compound MIC to CPFX MIC for methicillin-sensitive Staphylococcus aureus 10-04; type: functional
[15] = tested on: Staphylococcus aureus; test: Ratio of compound MIC to LVFX MIC for methicillin-sensitive Staphylococcus aureus 10-04; type: functional
[16] = tested on: Staphylococcus aureus; test: Ratio of compound MIC to GMFX MIC for methicillin-sensitive Staphylococcus aureus 10-04; type: functional

## CO/N=C1\CC(N)CN(c2nc3c(cc2F)c(=O)c(C(=O)O)cn3C2CC2)C1 (stereo unspecified)
[1]
  MIC: 128 µg/mL (≈ 329 µM)
[2]
  MIC: 4 µg/mL (≈ 10.3 µM)
[3]
  CC50 at 24 h: 822 µM
[4]
  MIC: 128 µg/mL (≈ 329 µM)
[5]
  MIC: 2 µg/mL (≈ 5.14 µM)
[6]
  MIC: 0.25 µg/mL (≈ 0.642 µM)
[7]
  MIC: 128 µg/mL (≈ 329 µM)
[8]
  MIC: 0.25 µg/mL (≈ 0.642 µM)
[9]
  MIC: 8 µg/mL (≈ 20.5 µM)
[10]
  MIC: 128 µg/mL (≈ 329 µM)
[11]
  MIC: 128 µg/mL (≈ 329 µM)
[12]
  MIC: 16 µg/mL (≈ 41.1 µM)
[13]
  MIC: 4 µg/mL (≈ 10.3 µM)

## CCO/N=C1\CC(N)CN(c2nc3c(cc2F)c(=O)c(C(=O)O)cn3C2CC2)C1 (stereo unspecified)
[1]
  MIC: 128 µg/mL (≈ 317 µM)
[2]
  MIC: 4 µg/mL (≈ 9.92 µM)
[3]
  CC50 at 24 h: 967 µM
[4]
  MIC: 128 µg/mL (≈ 317 µM)
[5]
  MIC: 4 µg/mL (≈ 9.92 µM)
[6]
  MIC: 0.5 µg/mL (≈ 1.24 µM)
[7]
  MIC: 16 µg/mL (≈ 39.7 µM)
[8]
  MIC: 0.25 µg/mL (≈ 0.62 µM)
[9]
  MIC: 2 µg/mL (≈ 4.96 µM)
[10]
  MIC: 128 µg/mL (≈ 317 µM)
[11]
  MIC: 128 µg/mL (≈ 317 µM)
[12]
  MIC: 8 µg/mL (≈ 19.8 µM)
[13]
  MIC: 4 µg/mL (≈ 9.92 µM)

## CNC1C/C(=N\OC)CN(c2nc3c(cc2F)c(=O)c(C(=O)O)cn3C2CC2)C1 (stereo unspecified)
[1]
  MIC: > 128 µg/mL
[2]
  MIC: 4 µg/mL (≈ 9.92 µM)
[3]
  CC50 at 24 h: 645 µM
[4]
  MIC: > 128 µg/mL
[5]
  MIC: 2 µg/mL (≈ 4.96 µM)
[6]
  MIC: 0.25 µg/mL (≈ 0.62 µM)
[7]
  MIC: 128 µg/mL (≈ 317 µM)
[8]
  MIC: 0.25 µg/mL (≈ 0.62 µM)
[9]
  MIC: 4 µg/mL (≈ 9.92 µM)
[10]
  MIC: 128 µg/mL (≈ 317 µM)
[11]
  MIC: > 128 µg/mL
[12]
  MIC: 16 µg/mL (≈ 39.7 µM)
[13]
  MIC: 0.5 µg/mL (≈ 1.24 µM)

## CCO/N=C1\CC(NC)CN(c2nc3c(cc2F)c(=O)c(C(=O)O)cn3C2CC2)C1 (stereo unspecified)
[1]
  MIC: > 128 µg/mL
[2]
  MIC: 4 µg/mL (≈ 9.58 µM)
[3]
  CC50 at 24 h: 731 µM
[4]
  MIC: > 128 µg/mL
[5]
  MIC: 8 µg/mL (≈ 19.2 µM)
[6]
  MIC: 0.25 µg/mL (≈ 0.599 µM)
[7]
  MIC: 8 µg/mL (≈ 19.2 µM)
[8]
  MIC: 0.25 µg/mL (≈ 0.599 µM)
[9]
  MIC: 4 µg/mL (≈ 9.58 µM)
[10]
  MIC: 128 µg/mL (≈ 307 µM)
[11]
  MIC: > 128 µg/mL
[12]
  MIC: 16 µg/mL (≈ 38.3 µM)
[13]
  MIC: 2 µg/mL (≈ 4.79 µM)

## CO/N=C1\CC(N)CN(c2c(F)cc3c(=O)c(C(=O)O)cn(C4CC4)c3c2F)C1 (stereo unspecified)
[1]
  MIC: 128 µg/mL (≈ 315 µM)
[2]
  MIC: 0.25 µg/mL (≈ 0.615 µM)
[3]
  CC50 at 24 h: 739 µM
[4]
  MIC: 128 µg/mL (≈ 315 µM)
[5]
  MIC: 4 µg/mL (≈ 9.84 µM)
[6]
  MIC: 0.25 µg/mL (≈ 0.615 µM)
[7]
  MIC: 8 µg/mL (≈ 19.7 µM)
[8]
  MIC: 0.25 µg/mL (≈ 0.615 µM)
[9]
  MIC: 0.5 µg/mL (≈ 1.23 µM)
[14]
  Ratio: 4
[10]
  MIC: 128 µg/mL (≈ 315 µM)
[11]
  MIC: 128 µg/mL (≈ 315 µM)
[15]
  Ratio: 4
[12]
  MIC: 8 µg/mL (≈ 19.7 µM)
[13]
  MIC: 0.25 µg/mL (≈ 0.615 µM)
[16]
  Ratio: 4

## CO/N=C1\CC(N)CN(c2c(F)cc3c(=O)c(C(=O)O)cn(C4CC4)c3c2OC(F)F)C1 (stereo unspecified)
[1]
  MIC: > 128 µg/mL
[2]
  MIC: 4 µg/mL (≈ 8.8 µM)
[3]
  CC50 at 24 h: 667 µM
[4]
  MIC: > 128 µg/mL
[5]
  MIC: 2 µg/mL (≈ 4.4 µM)
[6]
  MIC: 0.25 µg/mL (≈ 0.55 µM)
[7]
  MIC: 128 µg/mL (≈ 282 µM)
[8]
  MIC: 0.25 µg/mL (≈ 0.55 µM)
[9]
  MIC: 8 µg/mL (≈ 17.6 µM)
[10]
  MIC: 128 µg/mL (≈ 282 µM)
[11]
  MIC: > 128 µg/mL
[12]
  MIC: 8 µg/mL (≈ 17.6 µM)
[13]
  MIC: 2 µg/mL (≈ 4.4 µM)

## CO/N=C1\CC(N)CN(c2c(F)cc3c(=O)c(C(=O)O)cn4c3c2OC[C@@H]4C)C1 (stereo partly specified)
[1]
  MIC: 64 µg/mL (≈ 158 µM)
[2]
  MIC: 0.5 µg/mL (≈ 1.24 µM)
[3]
  CC50 at 24 h: 1000 µM
[4]
  MIC: 64 µg/mL (≈ 158 µM)
[5]
  MIC: 4 µg/mL (≈ 9.89 µM)
[6]
  MIC: 0.5 µg/mL (≈ 1.24 µM)
[7]
  MIC: 128 µg/mL (≈ 317 µM)
[8]
  MIC: 0.25 µg/mL (≈ 0.618 µM)
[9]
  MIC: 2 µg/mL (≈ 4.95 µM)
[10]
  MIC: 8 µg/mL (≈ 19.8 µM)
[11]
  MIC: 64 µg/mL (≈ 158 µM)
[12]
  MIC: 8 µg/mL (≈ 19.8 µM)
[13]
  MIC: 0.5 µg/mL (≈ 1.24 µM)

## CO/N=C1\CC(N)CN(c2cc3c(cc2F)c(=O)c(C(=O)O)cn3C2CC2)C1 (stereo unspecified)
[1]
  MIC: 64 µg/mL (≈ 165 µM)
[2]
  MIC: 4 µg/mL (≈ 10.3 µM)
[3]
  CC50 at 24 h: 593 µM
[4]
  MIC: 128 µg/mL (≈ 330 µM)
[5]
  MIC: 8 µg/mL (≈ 20.6 µM)
[6]
  MIC: 0.25 µg/mL (≈ 0.644 µM)
[7]
  MIC: 64 µg/mL (≈ 165 µM)
[8]
  MIC: 0.25 µg/mL (≈ 0.644 µM)
[9]
  MIC: 4 µg/mL (≈ 10.3 µM)
[10]
  MIC: 2 µg/mL (≈ 5.15 µM)
[11]
  MIC: > 128 µg/mL
[12]
  MIC: 16 µg/mL (≈ 41.2 µM)
[13]
  MIC: 0.5 µg/mL (≈ 1.29 µM)

## CCn1cc(C(=O)O)c(=O)c2cc(F)c(N3C/C(=N/OC)CC(N)C3)c(F)c21 (stereo unspecified)
[1]
  MIC: > 128 µg/mL
[2]
  MIC: 0.5 µg/mL (≈ 1.27 µM)
[3]
  CC50 at 24 h: 913 µM
[4]
  MIC: 128 µg/mL (≈ 325 µM)
[5]
  MIC: 16 µg/mL (≈ 40.6 µM)
[6]
  MIC: 0.25 µg/mL (≈ 0.634 µM)
[7]
  MIC: 32 µg/mL (≈ 81.1 µM)
[8]
  MIC: 0.25 µg/mL (≈ 0.634 µM)
[9]
  MIC: 0.25 µg/mL (≈ 0.634 µM)
[14]
  Ratio: 4
[10]
  MIC: 8 µg/mL (≈ 20.3 µM)
[11]
  MIC: > 128 µg/mL
[15]
  Ratio: 4
[12]
  MIC: 16 µg/mL (≈ 40.6 µM)
[13]
  MIC: 0.25 µg/mL (≈ 0.634 µM)

## O=C(O)c1cn(C2CC2)c2cc(N3CCNCC3)c(F)cc2c1=O [CIPROFLOXACIN]
[1]
  MIC: 32 µg/mL (≈ 96.6 µM)
[2]
  MIC: 0.03 µg/mL (≈ 0.0905 µM)
[4]
  MIC: 64 µg/mL (≈ 193 µM)
[5]
  MIC: 1 µg/mL (≈ 3.02 µM)
[7]
  MIC: 64 µg/mL (≈ 193 µM)
[10]
  MIC: 32 µg/mL (≈ 96.6 µM)
[11]
  MIC: 1 µg/mL (≈ 3.02 µM)
[12]
  MIC: 16 µg/mL (≈ 48.3 µM)
[13]
  MIC: 0.25 µg/mL (≈ 0.754 µM)

## CO/N=C1\CN(c2nc3c(cc2F)c(=O)c(C(=O)O)cn3C2CC2)CC1CN (stereo unspecified) [GEMIFLOXACIN]
[1]
  MIC: 32 µg/mL (≈ 82.2 µM)
[2]
  MIC: 0.008 µg/mL (≈ 0.0205 µM)
[4]
  MIC: 8 µg/mL (≈ 20.5 µM)
[5]
  MIC: 0.25 µg/mL (≈ 0.642 µM)
[6]
  MIC: 0.06 µg/mL (≈ 0.154 µM)
[7]
  MIC: 4 µg/mL (≈ 10.3 µM)
[8]
  MIC: 0.015 µg/mL (≈ 0.0385 µM)
[9]
  MIC: 2 µg/mL (≈ 5.14 µM)
[10]
  MIC: 2 µg/mL (≈ 5.14 µM)
[11]
  MIC: 1 µg/mL (≈ 2.57 µM)
[12]
  MIC: 8 µg/mL (≈ 20.5 µM)
[13]
  MIC: 0.008 µg/mL (≈ 0.0205 µM)

## C[C@H]1COc2c(N3CCN(C)CC3)c(F)cc3c(=O)c(C(=O)O)cn1c23.C[C@H]1COc2c(N3CCN(C)CC3)c(F)cc3c(=O)c(C(=O)O)cn1c23.O [LEVOFLOXACIN]
[1]
  MIC: 32 µg/mL
[2]
  MIC: 0.015 µg/mL
[4]
  MIC: 32 µg/mL
[5]
  MIC: 2 µg/mL
[7]
  MIC: 32 µg/mL
[9]
  MIC: 8 µg/mL
[12]
  MIC: 8 µg/mL
[13]
  MIC: 0.125 µg/mL
